Calls of active or inactive are those of the source.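 How the source made its calls: active means compounds blocking BCL-xL binding with IC50 of 10 µM or lower; inactive means the rest.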
Biological target: Bcl-2-like protein 1 (Homo sapiens) (UniProt Q07817)
Assay: Bcl-xL binding to Bim BH3 peptide, probe test – biochemical, fluorescence polarization, probe report, counter-screen for MCL1-BIM inhibitor project, late-stage follow-up (AID 624411)
Details: GST-BCL-xL / FITC-Bim BH3 fluorescence polarization
Summary of the method: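 Probe or stimulus – FITC-labelled Bim BH3 peptide probe at 4 nM · System – purified GST-Bcl-xL fusion protein, human Bcl-xL · Amount – 12.5 nM GST-Bcl-xL · Controls – DMSO and unlabeled Bim-BH3 peptide · Technique – fluorescence polarization, mP · Medium – PBS with 0.001% Brij · Timing – compound incubation 20 min at room temperature · Read-out basis – IC50 from curve fit at 50% inhibition level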

Sequence of Bcl-2-like protein 1 (Homo sapiens) (Q07817 whole entry, looked up): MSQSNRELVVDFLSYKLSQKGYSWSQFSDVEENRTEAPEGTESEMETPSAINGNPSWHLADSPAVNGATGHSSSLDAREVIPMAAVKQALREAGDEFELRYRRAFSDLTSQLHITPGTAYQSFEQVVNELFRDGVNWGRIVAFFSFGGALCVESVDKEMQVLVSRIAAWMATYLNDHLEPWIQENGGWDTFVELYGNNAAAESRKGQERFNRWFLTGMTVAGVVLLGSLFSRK

SMILES: CCN1CCN(C(c2ccc(C(F)(F)F)cc2)c2ccc3cccnc3c2O)CC1 (stereo unspecified)
- IC50: > 40 µM (inactive)

— PubChem BioAssay AID624411 (The Scripps Research Institute Molecular Screening Center, 2012)
